Assay type in all cases: functional
Experiment [1] deals with Candida albicans. The experiment can be described thus: Minimum concentration required to inhibit the growth of Candida albicans ATCC 64550 was determined. The gist of the method: (§1)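 Yeast cells grown in microplates in RPMI1640 buffered to pH 7.0 at 35 °C, without serum. The MIC is the lowest concentration that inhibits growth by 80%.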
A further experiment relates to Cryptococcus neoformans. The experiment can be described thus: Minimum concentration required to inhibit the growth of Cryptococcus neoformans TIMM1855 was determined. An outline of the steps: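 Medium was yeast nitrogen base buffered at pH 7.0, with microplates incubated at 35 °C. The MIC was defined as the lowest concentration producing 80% growth inhibition.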

Experiment [2] concerns Candida albicans. In words: Minimum concentration required to inhibit the growth of Candida albicans TIMM3164 was determined. The gist of the method: as §1
Experiment [3] deals with Candida albicans. The experiment can be described thus: Minimum concentration required to inhibit the growth of Candida albicans ATCC 24433 was determined in the presence of horse serum (20%). The gist of the method: (§2)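 Run in RPMI1640 buffered at pH 7.0 with 20% horse serum added for the incubation, in microplates at 35 °C. The MIC is the lowest concentration inhibiting growth by 80%.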

A further experiment has as its system Candida parapsilosis. In words: Minimum concentration required to inhibit the growth of Candida parapsilosis ATCC 90018 was determined. The conditions noted are these: Lodderomyces parapsilosis. The gist of the method:
as §1

In a further experiment the test system is Nakaseomyces glabratus. The experiment can be described thus: Minimum concentration required to inhibit the growth of Candida glabrata ATCC 90030 was determined. The gist of the method:
as §1

The next experiment deals with Candida tropicalis. The experiment can be described thus: Minimum concentration required to inhibit the growth of Candida tropicalis ATCC750 was determined. An outline of the steps:
as §1

The test system of experiment [4] is Candida albicans. In words: Minimum concentration required to inhibit the growth of Candida albicans SANK51486 was determined. The gist of the method:
as §1

The next experiment relates to Aspergillus fumigatus. The experiment can be described thus: Minimum concentration required to inhibit the growth of Aspergillus fumigatus ATCC 26430 was determined. An outline of the steps: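 Microplate broth assay in RPMI1640 buffered at pH 7.0, incubated at 30 °C. The MIC was taken as the lowest test concentration giving 80% growth inhibition.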
Experiment [5] deals with Candida albicans. In words: Minimum concentration required to inhibit the growth of Candida albicans ATCC 24433 was determined. The gist of the method: as §1
The subject of experiment [6] is Candida albicans. The experiment can be described thus: Minimum concentration required to inhibit the growth of Candida albicans SANK51486 was determined in the presence of horse serum (20%). The gist of the method:
as §2

In brackets after ≈: the same amount, converted by molar mass.

A word on the MIC: it is the least concentration at which growth counts as inhibited.

For the compound `C/C=C/C=C\C(=O)O[C@H]1[C@H](O)[C@H](OCC23C[C@@H]4[C@H](C)CC[C@H]4C4(C=O)CC2C=C(C(C)C)C34C(=O)O)O[C@H](C)[C@H]1OC` (some centres undefined), the MIC with Candida albicans [1] is 0.5 µg/mL (≈ 0.852 µM); in the experiment on Cryptococcus neoformans, 0.25 µg/mL (≈ 0.426 µM); in the experiment on Candida albicans [2] it was 0.5 µg/mL (≈ 0.852 µM); in the experiment with Candida albicans [3], 4 µg/mL; in the experiment with Candida parapsilosis, more than 4 µg/mL; with Nakaseomyces glabratus it was more than 4 µg/mL. In addition, the MIC against Candida tropicalis was 0.5 µg/mL (≈ 0.852 µM); against Candida albicans [4], 0.25 µg/mL (≈ 0.426 µM); with Aspergillus fumigatus it was more than 4 µg/mL; against Candida albicans [5], 0.5 µg/mL (≈ 0.852 µM).
Take `CC(C)C1=CC2CC3(C=O)[C@@H]4CC[C@@H](C)[C@H]4CC2(CO[C@@H]2C[C@H](C)N(Cc4ccc5c(c4)OCO5)C2)C13C(=O)O` (some centres undefined): the MIC in the experiment on Candida albicans [1] is 0.5 µg/mL (≈ 0.91 µM); against Cryptococcus neoformans it was more than 16 µg/mL; with Candida albicans [2] it was 0.5 µg/mL (≈ 0.91 µM); with Candida albicans [3], 1 µg/mL; in the experiment on Candida parapsilosis, more than 16 µg/mL; in the experiment on Nakaseomyces glabratus, more than 16 µg/mL. Besides, the MIC in the experiment with Candida tropicalis was 4 µg/mL (≈ 7.28 µM); against Candida albicans [4], 0.13 µg/mL (≈ 0.236 µM); with Candida albicans [6], 0.5 µg/mL; against Aspergillus fumigatus it was more than 16 µg/mL; with Candida albicans [5], 0.25 µg/mL (≈ 0.455 µM).
In the case of `OC(Cn1cncn1)(Cn1cncn1)c1ccc(F)cc1F` [FLUCONAZOLE], the MIC was more than 4 µg/mL in the experiment with Candida albicans [1]; more than 4 µg/mL in the experiment with Cryptococcus neoformans; more than 4 µg/mL against Candida albicans [2]; 0.5 µg/mL (≈ 1.63 µM) with Candida parapsilosis; more than 4 µg/mL against Nakaseomyces glabratus; 2 µg/mL (≈ 6.53 µM) with Candida tropicalis. Also, the MIC in the experiment on Candida albicans [4] was 0.25 µg/mL (≈ 0.816 µM); against Aspergillus fumigatus, more than 4 µg/mL; in the experiment on Candida albicans [5], 0.5 µg/mL (≈ 1.63 µM).
In the case of `COc1ccc(CN2C[C@H](OCC34C[C@@H]5[C@H](C)CC[C@H]5C5(C=O)CC3C=C(C(C)C)C45C(=O)O)C[C@@H]2C)cc1` (some centres undefined), the MIC with Candida albicans [1] is 0.5 µg/mL (≈ 0.933 µM); in the experiment on Cryptococcus neoformans, more than 16 µg/mL; with Candida albicans [2], 0.5 µg/mL (≈ 0.933 µM); in the experiment on Candida albicans [3], 1 µg/mL; in the experiment on Candida parapsilosis it was more than 16 µg/mL; against Nakaseomyces glabratus, 16 µg/mL (≈ 29.9 µM). Besides, the MIC in the experiment on Candida tropicalis was 4 µg/mL (≈ 7.47 µM); with Candida albicans [4], 0.25 µg/mL (≈ 0.467 µM); with Candida albicans [6], 0.5 µg/mL; against Aspergillus fumigatus it was more than 16 µg/mL; in the experiment on Candida albicans [5], 0.5 µg/mL (≈ 0.933 µM).
On to `C=C(C)CN1C[C@H](OCC23C[C@@H]4[C@H](C)CC[C@H]4C4(C=O)CC2C=C(C(C)C)C34C(=O)O)O[C@H](C)[C@@H](OC)C1` (some centres undefined), for which the MIC in the experiment on Candida albicans [1] was 0.03 µg/mL (≈ 0.0566 µM); in the experiment with Cryptococcus neoformans, 0.25 µg/mL (≈ 0.472 µM); against Candida albicans [2], 0.03 µg/mL (≈ 0.0566 µM); in the experiment on Candida albicans [3], 0.5 µg/mL; in the experiment with Candida parapsilosis, more than 16 µg/mL; against Nakaseomyces glabratus, 0.25 µg/mL (≈ 0.472 µM). For the same compound, the MIC in the experiment on Candida tropicalis was 0.13 µg/mL (≈ 0.245 µM); against Candida albicans [4], 0.02 µg/mL (≈ 0.0378 µM); in the experiment with Candida albicans [6], 0.25 µg/mL; against Aspergillus fumigatus, more than 16 µg/mL; against Candida albicans [5] it was 0.03 µg/mL (≈ 0.0566 µM).
`CC(C)C1=CC2CC3(C=O)[C@@H]4CC[C@@H](C)[C@H]4CC2(CO[C@@H]2C[C@H](C)N(Cc4ccccc4)C2)C13C(=O)O` (some centres undefined): the MIC is 2 µg/mL (≈ 3.95 µM) in the experiment on Candida albicans [1]; more than 16 µg/mL against Cryptococcus neoformans; 2 µg/mL (≈ 3.95 µM) against Candida albicans [2]; 4 µg/mL in the experiment on Candida albicans [3]; more than 16 µg/mL with Candida parapsilosis; more than 16 µg/mL against Nakaseomyces glabratus. The MIC was 8 µg/mL (≈ 15.8 µM) with Candida tropicalis; 0.5 µg/mL (≈ 0.989 µM) in the experiment on Candida albicans [4]; 1 µg/mL in the experiment on Candida albicans [6]; more than 16 µg/mL against Aspergillus fumigatus; 1 µg/mL (≈ 1.98 µM) in the experiment on Candida albicans [5].
`CC(C)C1=CC2CC3(C=O)[C@@H]4CC[C@@H](C)[C@H]4CC2(CS[C@@H]2C[C@H](C)N(Cc4ccccc4)C2)C13C(=O)O` (some centres undefined): the MIC is 1 µg/mL (≈ 1.92 µM) against Candida albicans [1]; more than 16 µg/mL in the experiment on Cryptococcus neoformans; 1 µg/mL (≈ 1.92 µM) in the experiment with Candida albicans [2]; 8 µg/mL in the experiment with Candida albicans [3]; more than 16 µg/mL in the experiment on Candida parapsilosis; more than 16 µg/mL against Nakaseomyces glabratus. The MIC against Candida tropicalis was 4 µg/mL (≈ 7.67 µM); in the experiment with Candida albicans [4], 0.25 µg/mL (≈ 0.479 µM); in the experiment on Candida albicans [6], 4 µg/mL; in the experiment with Aspergillus fumigatus it was more than 16 µg/mL; against Candida albicans [5] it was 0.5 µg/mL (≈ 0.958 µM).

For the origin of these results see ChEMBL document CHEMBL1135349, “Synthesis and evaluation of novel pyrrolidinyl sordaricin derivatives as antifungal agents” (2002).
